For orientation: IC50 means the concentration that inhibits the measured activity by half.

Molecules are shown by their SMILES.

In one assay the test system is MCF7. As to the kind of experiment: Cytotoxicity against human MCF7 cells assessed as reduction in cell viability after 48 hrs by MTT assay. In kind it is functional, cell-based. The conditions noted are these: MCF7, 48 h. The gist of the method: (§1)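 1 × 10^4 cells per well, pre-incubated 12 h at 37 °C under 5% CO2, then exposed to serial dilutions of compound (paclitaxel as reference) for 48 h. MTT reagent (5 mg/mL) added for a further 4 h, formazan dissolved in DMSO, absorbance read at 570 nm. Three independent experiments, each in triplicate; IC50 from sigmoid curve fitting.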
Background: Tetrazolium assays rely on reduction of a dye to a coloured formazan, in cell work by metabolically active cells.

Another assay concerns A549. As to the kind of experiment: Cytotoxicity against human A549 cells assessed as reduction in cell viability after 48 hrs by MTT assay. In kind it is functional, cell-based. The conditions noted are these: A549, 48 h. The gist of the method:
as §1

For the compound `COc1cc(O)ccc1C(=O)C[C@H]1c2ccc(O)c(O)c2C[C@@H]1C(C)(C)O`, the IC50 was determined as 3.9 µM in the assay with MCF7 and 2.5 µM in the assay on A549.

Turning to `COc1cc(C(=O)OC[C@H]2O[C@@H](Oc3ccc4ccc(=O)oc4c3)[C@H](O)[C@@H](O)[C@@H]2O)cc(OC)c1O`, the 50% inhibitory concentration (IC50) in the assay on MCF7 and in the assay with A549 was over 10 µM each time.

Turning to `COC(=O)C[C@@H]1c2c(-c3ccc(O)cc3OC)cc(O)c(O)c2C[C@H]1C(C)(C)O`, the IC50 stood at 7.2 µM in the assay on MCF7 and 6 µM in the assay on A549.

`COc1cc(C(=O)OC[C@H]2O[C@@H](Oc3cc4oc(=O)ccc4cc3OC)[C@H](O)[C@@H](O)[C@@H]2O)ccc1O[C@@H]1O[C@H](CO)[C@@H](O)[C@H](O)[C@H]1O`: the IC50 in the assay with MCF7 and with A549 was over 10 µM each time.

For `COc1cc(O)ccc1C(=O)C[C@@H]1c2ccc(O)c(O)c2C[C@H]1C(C)(C)O`, the IC50 turned out to be 3.3 µM in the assay with MCF7 and 2.2 µM with A549.

On to `COc1cc2ccc(=O)oc2cc1O[C@@H]1O[C@H](COC(=O)c2cc(OC)c(O[C@@H]3O[C@H](CO)[C@@H](O)[C@H](O)[C@H]3O)c(OC)c2)[C@@H](O)[C@H](O)[C@H]1O`, for which the IC50 in the assay with MCF7 and with A549 was over 10 µM in each case.

Consider `COc1cc2ccc(=O)oc2cc1O[C@@H]1O[C@H](COC(=O)CCc2cc(OC)c(O[C@@H]3O[C@H](CO)[C@@H](O)[C@H](O)[C@H]3O)c(OC)c2)[C@@H](O)[C@H](O)[C@H]1O`, for which the IC50 with MCF7 and in the assay with A549 was over 10 µM each time.

Take `COC(=O)C[C@@H]1c2c(-c3ccc(O)cc3OC)cc(O)c(O)c2C[C@@H]1C(C)(C)O`: the half-inhibitory concentration (IC50) with MCF7 is 6.7 µM; in the assay on A549, 5.6 µM.
